In brackets after ≈: the same amount, converted by molar mass. Activity calls are given as the source filed them. No cut-off for these calls is given here.
How the values were obtained:
U-937 [1] = test: Antiinflammatory activity in human U937 cells assessed as inhibition of LPS-induced IL-8 production at 5 ug/ml treated 2 hrs before LPS challenge measured after 24 hrs by ELISA; type: functional
Procedure, shortened: (§1)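 PMA-differentiated U937 macrophages (10 ng/mL PMA 48 h, then 24 h rest) at 1 × 10^6 cells/mL in RPMI with 1% FBS; compound (0, 0.2, 1, 5 µg/mL) for 2 h, then A. actinomycetemcomitans ATCC 29522 LPS (1 µg/mL final) for 24 h, 37 °C 5% CO2. Supernatant cytokines and MMP-9 by ELISA (A450, 550 correction). Triplicate, two experiments, t test.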

U-937 [2] = test: Antiinflammatory activity in human U937 cells assessed as inhibition of LPS-induced PGE2 production at 5 ug/ml treated 2 hrs before LPS challenge measured after 24 hrs; type: functional, cell-based
U-937 [3] = test: Antiinflammatory activity in human U937 cells assessed as inhibition of LPS-induced CCL5 production at 5 ug/ml treated 2 hrs before LPS challenge measured after 24 hrs by ELISA; type: functional; procedure, shortened: as §1
Prevotella intermedia [4] = test: Antibacterial activity against Prevotella intermedia ATCC 25611 after 24 hrs; type: functional
Procedure, shortened: (§2)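 Broth microdilution in THB-HK: 24 h cultures diluted to OD655 0.2, mixed 1:1 with compound (0–40 µg/mL, twofold steps from 0.63), 24 h at 37 °C anaerobic (N2-H2-CO2 80:10:10); growth by OD655 relative to untreated. MIC = lowest concentration with no growth; MBC from no-growth wells plated on THB-HK agar, 5 days anaerobic. Triplicate, two independent experiments.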

Porphyromonas gingivalis [5] = test: Antibacterial activity against 14C-labeled Porphyromonas gingivalis ATCC 33277 assessed as inhibition of adhesion to human GMSM-K cells at 5 ug/ml after 30 mins by scintillation counting relative to control; type: functional; conditions: ATCC 33277, GMSM-K, 0.5 h
Procedure, shortened: (§3)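 14C-amino acid-labelled (20 µCi/mL, 16 h, anaerobic) mid-log P. gingivalis washed in PBS pH 7.2, suspended to OD655 0.8 in prereduced PBS; mixed with compound (final 0, 0.2, 1, 5 µg/mL) and added to confluent GMSM-K monolayers for 30 min at 37 °C; unbound cells washed off, bound bacteria released with 0.5 M NaOH, scintillation counted. Triplicate, three independent assays, mean ± SD.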

Porphyromonas gingivalis [6] = test: Antibacterial activity against 14C-labeled Porphyromonas gingivalis ATCC 33277 assessed as inhibition of adhesion to human GMSM-K cells at 1 ug/ml after 30 mins by scintillation counting relative to control; type: functional; conditions: ATCC 33277, GMSM-K, 0.5 h; procedure, shortened: as §3
U-937 [7] = test: Antiinflammatory activity in human U937 cells assessed as inhibition of IL-8 production at 5 ug/ml after 24 hrs by ELISA; type: functional, cell-based; procedure, shortened: as §1
U-937 [8] = test: Antiinflammatory activity in human U937 cells assessed as inhibition of LPS-induced MMP9 production at 1 ug/ml treated 2 hrs before LPS challenge measured after 24 hrs by ELISA; type: functional, cell-based; procedure, shortened: as §1
U-937 [9] = test: Antiinflammatory activity in human U937 cells assessed as inhibition of IL-6 production at 5 ug/ml after 24 hrs by ELISA; type: functional, cell-based; procedure, shortened: as §1
Prevotella intermedia [10] = test: Antibacterial activity against Prevotella intermedia ATCC 25611 assessed as reduction of bacterial growth at 1.25 ug/ml after 24 hrs; type: functional; design: scale not given: the % may be the effect or the level left; procedure, shortened: as §2
U-937 [11] = test: Antiinflammatory activity in human U937 cells assessed as inhibition of CCL5 production at 5 ug/ml after 24 hrs by ELISA; type: functional, cell-based; procedure, shortened: as §1
U-937 [12] = test: Antiinflammatory activity in human U937 cells assessed as inhibition of PGE2 production at 5 ug/ml after 24 hrs; type: functional, cell-based
U-937 [13] = test: Antiinflammatory activity in human U937 cells assessed as inhibition of LPS-induced TNFalpha production at 5 ug/ml treated 2 hrs before LPS challenge measured after 24 hrs by ELISA; type: functional; procedure, shortened: as §1
U-937 [14] = test: Antiinflammatory activity in human U937 cells assessed as inhibition of LPS-induced IL-6 production at 5 ug/ml treated 2 hrs before LPS challenge measured after 24 hrs by ELISA; type: functional; procedure, shortened: as §1
Fusobacterium nucleatum = test: Antibacterial activity against Fusobacterium nucleatum ATCC 25586 after 24 hrs; type: functional; procedure, shortened: as §2
U-937 [15] = test: Antiinflammatory activity in human U937 cells assessed as inhibition of TNFalpha production at 5 ug/ml after 24 hrs by ELISA; type: functional, cell-based; procedure, shortened: as §1
Porphyromonas gingivalis [16] = test: Antibacterial activity against Porphyromonas gingivalis ATCC 33277 after 24 hrs; type: functional; procedure, shortened: as §2
Porphyromonas gingivalis [17] = test: Antibacterial activity against 14C-labeled Porphyromonas gingivalis ATCC 33277 assessed as inhibition of adhesion to human GMSM-K cells after 30 mins by scintillation counting; type: functional, cell-based; procedure, shortened: as §3
U-937 [18] = test: Cytotoxicity against human U937 cells assessed as reduction of cell viability at up to 50 ug/ml after 2 hrs by MTT assay; type: cell-based; conditions: u-937, 2 h
Procedure, shortened: (§4)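 MTT colorimetric viability assay on GMSM-K epithelial cells and PMA-differentiated U937 macrophages after 2 h exposure to compound at up to 50 µg/mL.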

U-937 [19] = test: Antiinflammatory activity in human U937 cells assessed as inhibition of LPS-induced AP-1 activation at 5 ug/ml treated 1 hrs before LPS challenge measured after 1 hr; type: functional, cell-based
Procedure, shortened: (§5)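 PMA-differentiated U937 macrophages given compound at 5 µg/mL for 1 h, then A. actinomycetemcomitans LPS at 1 µg/mL for 1 h, 37 °C 5% CO2. Whole-cell extracts adjusted to 1 mg/mL protein; NF-κB p65 and AP-1 activation measured by Trans-AM kits. Unstimulated and compound-free controls included; triplicate, three independent experiments.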

Porphyromonas gingivalis [20] = test: Antibacterial activity against 14C-labeled Porphyromonas gingivalis ATCC 33277 assessed as inhibition of adhesion to human GMSM-K cells at 0.2 ug/ml after 30 mins by scintillation counting; type: functional, cell-based; procedure, shortened: as §3
U-937 [21] = test: Antiinflammatory activity in human U937 cells assessed as inhibition of IL1-beta production at 5 ug/ml after 24 hrs by ELISA; type: functional, cell-based; procedure, shortened: as §1
U-937 [22] = test: Antiinflammatory activity in human U937 cells assessed as inhibition of LPS-induced NF-kappaB p65 activation at 5 ug/ml treated 1 hrs before LPS challenge measured after 1 hr; type: functional, cell-based; procedure, shortened: as §5
U-937 [23] = test: Antiinflammatory activity in human U937 cells assessed as inhibition of LPS-induced IL1-beta production at 5 ug/ml treated 2 hrs before LPS challenge measured after 24 hrs by ELISA; type: functional; procedure, shortened: as §1
U-937 [24] = test: Antiinflammatory activity in human U937 cells assessed as inhibition of LPS-induced MMP9 production at 5 ug/ml treated 2 hrs before LPS challenge measured after 24 hrs by ELISA; type: functional, cell-based; procedure, shortened: as §1
[25] = Cytotoxicity against human GMSM-K cells assessed as reduction of cell viability at up to 50 ug/ml after 2 hrs by MTT assay; type: cell-based; procedure, shortened: as §4

CC(C)=CCOc1ccc(C(=O)/C=C/c2ccc(O)cc2)c(O)c1
inhibition at 5 µg/mL (U-937 [1]): 38% | inhibition (U-937 [2]): Active | inhibition at 5 µg/mL (U-937 [3]): 67% | Activity (Prevotella intermedia [4]): Dose-dependent effect | MBC (Prevotella intermedia [4]; ATCC 25611, 24 h): 5 µg/mL (≈ 15.4 µM) | MIC (Prevotella intermedia [4]; ATCC 25611, 24 h): 2.5 µg/mL (≈ 7.71 µM) | inhibition at 5 µg/mL (Porphyromonas gingivalis [5]): 36% | inhibition at 1 µg/mL (Porphyromonas gingivalis [6]): 31% | inhibition (U-937 [7]): inactive | inhibition (U-937 [8]): Active | inhibition (U-937 [9]): inactive | Activity (Prevotella intermedia [10]): 45% | inhibition (U-937 [11]): inactive | inhibition (U-937 [12]): inactive | inhibition at 5 µg/mL (U-937 [13]): 23% | inhibition at 5 µg/mL (U-937 [14]): 50% | Activity (Fusobacterium nucleatum): Dose-dependent effect | MBC (Fusobacterium nucleatum; ATCC 25586, 24 h): > 40 µg/mL | MIC (Fusobacterium nucleatum; ATCC 25586, 24 h): 40 µg/mL (≈ 123 µM) | inhibition (U-937 [15]): inactive | Activity (Porphyromonas gingivalis [16]): Dose-dependent effect | MBC (Porphyromonas gingivalis [16]; ATCC 33277, 24 h): 10 µg/mL (≈ 30.8 µM) | MIC (Porphyromonas gingivalis [16]; ATCC 33277, 24 h): 5 µg/mL (≈ 15.4 µM) | inhibition (Porphyromonas gingivalis [17]): Dose-dependent effect | Activity (U-937 [18]): Non-toxic | inhibition (U-937 [19]): Active | inhibition (Porphyromonas gingivalis [20]): inactive | inhibition (U-937 [21]): inactive | inhibition (U-937 [22]): Active | inhibition at 5 µg/mL (U-937 [23]): 29% | inhibition (U-937 [24]): Active | Activity [25]: Non-toxic

From ChEMBL document CHEMBL1667730, “Antibacterial and anti-inflammatory activities of 4-hydroxycordoin: potential therapeutic benefits” (J Nat Prod, 2011)
